Reference: ChEMBL document CHEMBL4257581, “Discovery of Small Molecule Splicing Modulators of Survival Motor Neuron-2 (SMN2) for the Treatment of Spinal Muscular Atrophy (SMA)” (J Med Chem, 2018)

What was measured:
Mus musculus = species: Mus musculus; assay: Stabilization of SMN2 mRNA in mouse myoblasts assessed as increase in SMN protein level by ELISA relative to DMSO control
[1] = Lipophilicity, log D of the compound at pH 7.4; assay type: physicochemical; details: buffer
[2] = Permeability of the compound at 5 uM after 4 hrs by PAMPA; assay type: ADME
[3] = Clearance in Sprague-Dawley rat at 1 mg/kg, iv or 10 mg/kg, po; assay type: ADME, organism-based; details: in vivo
[4] = Oral bioavailability in Sprague-Dawley rat at 10 mg/kg; assay type: ADME, organism-based; details: in vivo
[5] = AUC in Sprague-Dawley rat at 1 mg/kg, iv or 10 mg/kg, po; assay type: ADME, organism-based; details: in vivo
[6] = Drug level in Sprague-Dawley rat brain at 1 mg/kg, iv or 10 mg/kg, po after 7 hrs; assay type: ADME, organism-based; details: read-out: Drug uptake
[7] = Intrinsic clearance in rat liver microsomes at 1 uM up to 30 mins in presence of NADPH by LC-MS/MS analysis; assay type: ADME, microsome; details: read-out: CLH
[8] = AUC in mouse plasma at 10 mg/kg, po; assay type: ADME, organism-based
Summary of the method: (§1)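 Mouse PK: oral arm dosed at 10 mg/kg p.o. alongside a 1 mg/kg i.v. arm. Plasma and brain AUC were taken from the oral arm.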

[9] = AUC in mouse brain at 10 mg/kg, po; assay type: ADME, organism-based; summary of the method: as §1
[10] = Clearance in mouse at 1 mg/kg, iv or 10 mg/kg, po; assay type: ADME, organism-based; details: in vivo
Summary of the method: (§2)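 Mouse PK with dosing at 1 mg/kg i.v. and 10 mg/kg p.o.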

[11] = Half life in mouse at 1 mg/kg, iv or 10 mg/kg, po; assay type: ADME, organism-based; details: in vivo; summary of the method: as §2
[12] = Oral bioavailability in mouse at 10 mg/kg; assay type: ADME, organism-based; details: in vivo; summary of the method: as §1
[13] = Drug level in mouse brain at 10 mg/kg, po after 7 hrs; assay type: ADME, organism-based; details: read-out: Drug uptake
Summary of the method: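 Mouse PK at 10 mg/kg p.o. Brain concentration was measured at a single time point, 7 h after the oral dose.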

[14] = Dissociation constant, pKa of the compound; assay type: physicochemical
[15] = Solubility of the compound at pH 6.8; assay type: physicochemical; details: buffer
[16] = Intrinsic clearance in mouse liver microsomes at 1 uM up to 30 mins in presence of NADPH by LC-MS/MS analysis; assay type: ADME, microsome; details: read-out: CLH
[17] = Plasma clearance in C57BL/6 mouse at 1 mg/kg, iv or 5 mg/kg, po; assay type: ADME, organism-based
Summary of the method: (§3)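 Mice received single doses of 1 mg/kg i.v. or 5 mg/kg p.o. (n = 2). The vehicle was 10% 0.1 N HCl, 10% PG, 25 (20%) Solutol and 100 mM pH 5 citrate buffer. Plasma was sampled for PK parameters.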

[18] = Oral bioavailability in C57BL/6 mouse at 5 mg/kg; assay type: ADME, organism-based; details: in vivo; summary of the method: as §3
[19] = AUC (0 to 7 hrs) in C57BL/6 mouse plasma at 1 mg/kg, iv or 5 mg/kg, po; assay type: ADME, organism-based; summary of the method: as §3
[20] = Drug level in brain in C57BL/6 mouse brain at 1 mg/kg, iv or 5 mg/kg, po; assay type: ADME, organism-based; details: in vivo, read-out: Drug uptake
Homo sapiens = species: Homo sapiens; assay: Stabilization of SMN2 mRNA in human spinal muscular atrophy patient derived fibroblasts by ELISA

CN(c1ccc(-c2cc3cccnc3cc2O)nn1)C1CC(C)(C)NC(C)(C)C1
fold change (FC) (Mus musculus): 2.9
logD [1]: 3.23
log(permeability) [2]: -4.5
clearance [3]: 35 mL/min/kg
bioavailability [4]: 46%
AUC [5]: 1.17 µM·h
concentration at 7 h [6]: 68 nM

CN(c1ccc(-c2cc3cnccc3cc2O)nn1)C1CC(C)(C)NC(C)(C)C1
fold change (FC) (Mus musculus): 2.6
logD [1]: 3.07
log(permeability) [2]: -4.3
clearance [3]: 57 mL/min/kg
bioavailability [4]: 100%
AUC [5]: 1.35 µM·h
concentration at 7 h [6]: 630 nM

CN(c1ccc(-c2cc3ccccc3cc2O)nn1)C1CC(C)(C)NC(C)(C)C1
fold change (FC) (Mus musculus): 2.4 to 2.5
logD [1]: 4
microsomal CLint at 1 µM [7]: 17 µL/min/mg
AUC [8]: 16.9 µM·h
AUC [9]: 36.7 µM·h
clearance [10]: 56 mL/min/kg
half-life [11]: 3.7 h
bioavailability [12]: 100%

CN(c1ccc(-c2ccc(-n3ccc(N)n3)cc2O)nn1)C1CC(C)(C)NC(C)(C)C1
fold change (FC) (Mus musculus): 2.8
logD [1]: 2.52
log(permeability) [2]: -5.2
clearance [3]: 16 mL/min/kg
bioavailability [4]: 4%
AUC [5]: 0.092 µM·h
concentration at 7 h [6]: < 2.4 nM

CN(c1ccc(-c2ccc(-n3cc(CO)cn3)cc2O)nn1)C1CC(C)(C)NC(C)(C)C1
logD [1]: 2.16
log(permeability) [2]: -5.5

CN(c1ccc(-c2ccc(C#N)cc2O)nn1)C1CC(C)(C)NC(C)(C)C1
fold change (FC) (Mus musculus): 3.1
logD [1]: 3.2
microsomal CLint at 1 µM [7]: 7 µL/min/mg
AUC [8]: 5.2 µM·h
concentration at 7 h [13]: 2000 nM
clearance [10]: 23 mL/min/kg
half-life [11]: 4.5 h
bioavailability [12]: 37%

COc1cc(C#N)ccc1-c1ccc(N(C)C2CC(C)(C)NC(C)(C)C2)nn1
fold change (FC) (Mus musculus): 2.3

Oc1cc(-c2cn[nH]c2)ccc1-c1ccc(N2C[C@H]3CNC[C@H]3C2)nn1
logD [1]: 0.58

CN(c1ccc(-c2ccc(-c3cn[nH]c3)cc2O)nn1)C1CC(C)(C)NC(C)(C)C1
fold change (FC) (Mus musculus): 3.1
logD [1]: 2.92
log(permeability) [2]: -5.4
clearance [3]: 22 mL/min/kg
bioavailability [4]: 53%
AUC [5]: 2.3 µM·h
concentration at 7 h [6]: 58 nM

CN(c1ccc(-c2cc3ccccc3s2)nn1)C1CC(C)(C)NC(C)(C)C1
logD [1]: 3.4
microsomal CLint at 1 µM [7]: 40 µL/min/mg
AUC [8]: 4.9 µM·h
AUC [9]: 17.4 µM·h
clearance [10]: 100 mL/min/kg
half-life [11]: 3.2 h
bioavailability [12]: 100%

CC1(C)CC(Oc2ccc(-c3ccc(-n4cccn4)cc3O)nn2)CC(C)(C)N1CC(F)(F)F
fold change (FC) (Mus musculus): 1.1
logD [1]: 4.65

CC1(C)CC(Nc2ccc(-c3cc4ccccc4s3)nn2)CC(C)(C)N1
fold change (FC) (Mus musculus): 2.5
logD [1]: 2.67
pKa [14]: 10
solubility [15]: > 1000 µM
microsomal CLint at 1 µM [7]: 22.6 µL/min/mg
microsomal CLint at 1 µM [16]: 23.5 µL/min/mg
clearance [17]: 113 mL/min/kg
bioavailability [18]: 18%
AUC(0-t) [19]: 0.4 µM·h
concentration [20]: < 2.7 nM
fold change (FC) (Homo sapiens): 1.5

Oc1cc(-n2cccn2)ccc1-c1ccc(OC2CCNCC2)nn1
logD [1]: 0.69

CC1(C)CC(Nc2ccc(-c3ccc4ccccc4c3)nn2)CC(C)(C)N1
fold change (FC) (Mus musculus): 2.3

CC1(C)CC(Nc2ccc(-c3cccc4ccccc34)nn2)CC(C)(C)N1
fold change (FC) (Mus musculus): 1

CC1(C)CC(Oc2ccc(-c3ccc(-n4cccn4)cc3O)nn2)CC(C)(C)N1
logD [1]: 2.79
pKa [14]: 10.1

CN(c1ccc(-c2ccc(-n3cccn3)cc2O)nn1)C1CC(C)(C)NC(C)(C)C1
fold change (FC) (Mus musculus): 3.1
logD [1]: 3.11
pKa [14]: 10.3

CC1(C)CC(Cc2ccc(-c3ccc(-c4cn[nH]c4)cc3O)nn2)CC(C)(C)N1
logD [1]: 2.89
log(permeability) [2]: -5.3

CC1(C)CC(Oc2ccc(-c3ccc(-c4cn[nH]c4)cc3O)nn2)CC(C)(C)N1 [BRANAPLAM]
logD [1]: 2.51
log(permeability) [2]: -4.9
clearance [3]: 25 mL/min/kg
bioavailability [4]: 63%
AUC [5]: 3.03 µM·h
concentration at 7 h [6]: 914 nM

Oc1cc(-c2cn[nH]c2)ccc1-c1ccc(N2CCC3(CCCNC3)C2)nn1 (stereo not drawn)
logD [1]: 1.2

Oc1cc(-n2cccn2)ccc1-c1ccc(OC2CCNCC2(F)F)nn1 (stereo not drawn)
fold change (FC) (Mus musculus): 1.2
logD [1]: 2.59
pKa [14]: 5.89
